Calls of active or inactive are those of the source. No cut-off for these calls is given here.
Columns and labels:
[1] = test system: MDA-MB-435; assay: Induction of apoptosis in human MDA-MB-435 cells assessed as stretched stress action fibres at 5 uM after 20 hrs by Hoechst 33342 staining-based […] microscopy; assay type: functional, cell-based
Outline: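 MDA-MB-435 cells were grown for 24 h, then treated with or without 5 μM compound for 20 h. Cells were fixed for 20 min and permeabilised with 0.2% Triton X-100 for 4 min at room temperature. Actin was stained with a mouse anti-actin antibody and an Alexa Fluor 568 anti-mouse antibody, each for 1 h at RT. Nuclei were counterstained with Hoechst 33342, and cells were imaged by confocal microscopy.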

[2] = test system: SK-MEL-2; assay: Cytotoxicity against human SK-MEL-2 cells assessed as reduction in cell growth at 1 to 10 uM after 48 hrs by MTT assay relative to untreated control; assay type: functional; design: scale not given: the % may be the effect or the level left
Outline: (§1)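 Melanoma lines grown at 37 °C in humidified 5% CO2: MDA-MB-435 in DMEM/Ham's F12 1:1 with 10% FCS and antibiotics, SK-MEL-2 in RPMI-1640 with 10% FCS. Cells plated 24 h, then exposed 48 h to 100–0.01 µM (dilutions from fresh 100 µM stock in medium). MTT 0.5 mg/mL added for 4 h, crystals dissolved in EtOH/DMSO 1:1, absorbance read at 540 nm. Mean ± SD of three independent experiments.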

[3] = Cytotoxicity against human CAL-1 cells assessed as reduction in cell growth at 1 to 10 uM after 48 hrs by MTT assay relative to untreated control; assay type: functional; design: scale not given: the % may be the effect or the level left
Outline: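 CAL1 melanoma cells grown in DMEM with 2 mM L-glutamine and 10% FCS at 37 °C, 5% CO2. Seeded at 10^4 cells/well, grown 24 h, then treated 48 h across 100–0.01 μM (compounds dissolved in medium). Read-out: 0.5 mg mL⁻¹ MTT for 4 h, crystals dissolved in EtOH/DMSO 1:1, absorbance at 540 nm.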

[4] = test system: A549; assay: Cytotoxicity against human A549 cells after 48 hrs by SRB assay; assay type: functional; conditions: A549, 48 h
Outline: (§2)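 NCI-60 five-dose testing, 100 to 0.01 µM, under a 48 h continuous-exposure protocol. Growth estimated by SRB protein assay, read spectrophotometrically against untreated controls; IC50 derived from the dose-response.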

[5] = test system: MDA-MB-435; assay: Cytotoxicity against human MDA-MB-435 cells after 48 hrs by MTT assay; assay type: functional, cell-based; conditions: MDA-MB-435, 48 h; outline: as §1
[6] = Cytotoxicity against human NCI-ADR-RES cells after 48 hrs by SRB assay; assay type: functional
Outline: (§3)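 NCI-60 five-dose screen: cells exposed continuously for 48 h across 100 to 0.01 µM. Growth or viability estimated by sulforhodamine B protein staining, read spectrophotometrically against untreated controls; IC50 taken from the dose-response.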

[7] = test system: CAKI-1; assay: Cytotoxicity against human Caki1 cells after 48 hrs by SRB assay; assay type: functional; conditions: CAKI-1, 48 h; outline: as §2
[8] = test system: MDA-MB-435; assay: Cell cycle arrest in human MDA-MB-435 cells assessed as accumulation at subG1 phase at 5 uM after 48 hrs by propidium iodide staining-based FACS analysis (reference value: 0.1%); assay type: functional
[9] = test system: UACC-62; assay: Cytotoxicity against human UACC62 cells after 48 hrs by SRB assay; assay type: functional; conditions: UACC-62, 48 h
Outline: (§4)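 NCI-60 five-dose mode on the full human tumour line panel. Concentrations ran from 100 to 0.01 µM with 48 h continuous exposure. Growth was estimated by SRB protein staining against untreated controls, and IC50 values were derived from the dose–response.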

[10] = test system: MDA-MB-435; assay: Cytotoxicity against human MDA-MB-435 cells at 5 uM by MTT assay; assay type: functional, cell-based; conditions: TDE = time-dependent effect
Outline: (§5)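 MDA-MB-435 cells in DMEM/Ham's F12 (1:1) with 10% FCS, 37 °C, 5% CO2. Time course at a fixed 5 µM, incubated 8, 16, 24 or 48 h. Viability then read by MTT reduction (0.5 mg/mL, 4 h), formazan dissolved in EtOH/DMSO, absorbance at 540 nm, as percent living cells.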

[11] = test system: MDA-MB-468; assay: Cytotoxicity against human MDA-MB-468 cells after 48 hrs by SRB assay; assay type: functional; conditions: MDA-MB-468, 48 h; outline: as §3
[12] = test system: NCI-H226; assay: Cytotoxicity against human NCI-H226 cells after 48 hrs by SRB assay; assay type: functional; conditions: NCI-H226, 48 h; outline: as §3
[13] = test system: MDA-MB-435; assay: Cytotoxicity against human MDA-MB-435 cells assessed as cell growth at 10 uM after 48 hrs by MTT assay relative to untreated control; assay type: functional; conditions: MDA-MB-435, 48 h, read-out: Activity; outline: as §1
[14] = test system: SW-620; assay: Cytotoxicity against human SW620 cells after 48 hrs by SRB assay; assay type: functional; conditions: SW-620, 48 h; outline: as §4
[15] = test system: LOX IMVI; assay: Cytotoxicity against human LOXIMVI cells after 48 hrs by SRB assay; assay type: functional; outline: as §2
[16] = Cytotoxicity against human UO31 cells after 48 hrs by SRB assay; assay type: functional; conditions: UO-31, 48 h; outline: as §4
[17] = test system: MDA-MB-435; assay: Cytotoxicity against human MDA-MB-435 cells at 5 uM after 8 hrs by MTT assay; assay type: functional; outline: as §5
[18] = test system: SK-MEL-5; assay: Cytotoxicity against human SK-MEL-5 cells after 48 hrs by SRB assay; assay type: functional; conditions: SK-MEL-5, 48 h; outline: as §4
[19] = test system: COLO 205; assay: Cytotoxicity against human COLO205 cells after 48 hrs by SRB assay; assay type: functional; conditions: COLO 205, 48 h; outline: as §2
[20] = test system: MOLT-4; assay: Cytotoxicity against human MOLT4 cells after 48 hrs by SRB assay; assay type: functional; conditions: MOLT-4, 48 h; outline: as §3
[21] = test system: SF-539; assay: Cytotoxicity against human SF539 cells after 48 hrs by SRB assay; assay type: functional; conditions: SF-539, 48 h; outline: as §3
[22] = Cytotoxicity against human UACC257 cells after 48 hrs by SRB assay; assay type: functional; conditions: UACC-257, 48 h; outline: as §4
[23] = test system: MDA-MB-435; assay: Cytotoxicity against human MDA-MB-435 cells after 48 hrs by SRB assay; assay type: functional, cell-based; conditions: MDA-MB-435, 48 h; outline: as §3
[24] = test system: HOP-62; assay: Cytotoxicity against human HOP62 cells after 48 hrs by SRB assay; assay type: functional; conditions: HOP-62, 48 h; outline: as §2
[25] = read-out: LC50 (the source's name)

SMILES: C[C@@H]1NC(c2ccccc2)=Nc2nc3ccccn3c2C1=O
- Activity [1]: inactive
- Activity [2]: 20%
- Activity [3]: 20%

SMILES: C[C@@H]1NC(c2ccc(Br)cc2)=Nc2nc3ccccn3c2C1=O
- GI50 [4]: 6.7 µM
- TGI [4]: > 100 µM
- CC50 [4, 25]: > 100 µM
- IC50 [5]: 1.7 µM
- GI50 [6]: 7.45 µM
- TGI [6]: > 100 µM
- CC50 [6, 25]: > 100 µM
- GI50 [7]: 3.09 µM
- TGI [7]: > 100 µM
- CC50 [7, 25]: > 100 µM
- Activity [8]: 8.6%
- GI50 [9]: 4.35 µM
- TGI [9]: > 100 µM
- CC50 [9, 25]: > 100 µM
- Activity [10]: tde
- GI50 [11]: 1.98 µM
- TGI [11]: 5.12 µM
- CC50 [11, 25]: > 100 µM
- GI50 [12]: 14.7 µM
- TGI [12]: > 100 µM
- CC50 [12, 25]: > 100 µM
- growth at 10 µM [13]: -15%
- GI50 [14]: 3.75 µM
- TGI [14]: > 100 µM
- CC50 [14, 25]: > 100 µM
- GI50 [15]: 6.34 µM
- TGI [15]: > 100 µM
- CC50 [15, 25]: > 100 µM
- GI50 [16]: 8.11 µM
- TGI [16]: > 100 µM
- CC50 [16, 25]: > 100 µM
- Activity [17]: 35%
- GI50 [18]: 2.24 µM
- TGI [18]: 40.5 µM
- CC50 [18, 25]: > 100 µM
- GI50 [19]: 1.87 µM
- TGI [19]: 4.75 µM
- CC50 [19, 25]: 95.8 µM
- GI50 [20]: 12.8 µM
- TGI [20]: > 100 µM
- CC50 [20, 25]: > 100 µM
- GI50 [21]: 7.98 µM
- TGI [21]: 85.3 µM
- CC50 [21, 25]: > 100 µM
- GI50 [22]: 35.2 µM
- TGI [22]: > 100 µM
- CC50 [22, 25]: > 100 µM
- GI50 [23]: 1.33 µM
- IC50 [23]: 1.3 µM
- LC50 [23]: > 100 µM
- TGI [23]: 7.1 µM
- GI50 [24]: 5.75 µM
- TGI [24]: > 100 µM
- CC50 [24, 25]: > 100 µM

— ChEMBL document CHEMBL3124806, “Imidazopyridine-fused [1,3]-diazepinones: synthesis and antiproliferative activity” (Eur J Med Chem, 2014)
